Thrombin inh: blocks human thrombin protease activity | alpha-thrombin, Boc-VPR-AMC fluorogenic substrate cleavage | inhibition, % at 5 µM | 220,000 tested, 0.26% active | AID 1046;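 active = inhibition at or above 40%; inactive = inhibition below 40%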;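 note: 0% = enzyme with no compound and 100% = wells without enzyme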
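signal = AMC fluorescence, 355/460 nm | material = human alpha-thrombin enzyme | control set = enzyme without compound as high, wells lacking enzyme as low | times = reaction at room temperature | read-out basis = percent inhibition scaled between no-compound controls and no-enzyme blanks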
FXIa inh: blocks human coagulation factor XIa protease activity; P03951; purified FXIa, Boc-Glu-Ala-Arg-AMC fluorogenic substrate; inhibition, % at 5 µM; 220,000 tested, 0.14% active;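 active = inhibition of at least 40%; inactive = inhibition below 40%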;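 note: fluorescence of freed AMC excited at 355 nm; 0% = enzyme without compound and 100% = no enzyme blank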
KLK5 inh: kallikrein 5 (human) inhibition. Q9Y337. recombinant hK5, fluorogenic AMC substrate cleavage. inhibition, % at 5 µM. 210,000 tested, 0.59% active. AID 873;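 active = inhibition of 40% or more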;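 note: 0% = enzyme controls without compound and 100% = no-enzyme blanks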
Target sequence (Q9Y337 67-293 limits assumed): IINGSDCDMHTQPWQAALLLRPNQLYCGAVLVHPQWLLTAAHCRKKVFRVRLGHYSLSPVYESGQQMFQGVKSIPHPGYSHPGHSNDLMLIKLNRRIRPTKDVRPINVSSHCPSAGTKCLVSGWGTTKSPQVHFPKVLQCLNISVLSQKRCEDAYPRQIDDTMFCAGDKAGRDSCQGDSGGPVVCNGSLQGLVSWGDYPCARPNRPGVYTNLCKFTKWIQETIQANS
FXIIa inh 1536: inhibitors of human coagulation factor XIIa; purified FXIIa, Boc-QGR-AMC fluorogenic substrate, 2 h; inhibition, % at 5 µM; 220,000 tested, 0.3% active; AID 800; in the data active = inhibition above about 40%;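 note: 0% = enzyme with no compound and 100% = blank without enzyme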
Furin inh: inhibitors of human furin; P09958; purified furin, fluorogenic substrate cleavage; inhibition, % at 20 µM or 30 µM; 220,000 tested, 0.061% active; AID 463115; in the data active = inhibition above about 25%
An asterisk follows results filed as active; . = no result given. Compounds with a hit are over-represented: about 1.1% of the library has one in this group of screens.

SMILES | Thrombin inh | FXIa inh | KLK5 inh | FXIIa inh 1536 | Furin inh
CCN(CC)C(=O)CN1CCN(c2ncccn2)CC1 | 32.6 | 4.2 | 64.3* | 10.4 | -25.6
N#Cc1nc(-c2ccccc2F)oc1NCc1ccccc1 | 14.0 | 15.9 | 41.9* | 14.6 | -41.0
S=c1[nH]nc(-c2cc(-c3ccccc3)n[nH]2)n1/N=C/C(Br)=C/c1ccccc1 | -0.3 | -1.3 | 23.2 | 10.1 | -10.7
C#CCOCCOCCOCCNc1nc(N2CCN(C(=O)Cn3cc(CCCCN)nn3)CC2)nc(N2CCN(C(=O)[C@H](C)n3cc(CCCN=C(N)N)nn3)CC2)n1 | 38.3 | -6.4 | 0.8 | 7.4 | -9.6
Cc1ccc(-c2cc(C(F)(F)F)c(C#N)c(SCC(=O)O)n2)cc1 | 1.4 | 12.1 | 16.2 | 13.3 | 1.9
CC(C)CNC(=S)N1CCC(C(=O)c2ccc3c(c2)OCCO3)CC1 | -3.0 | -4.7 | -1.0 | 6.4 | -8.4
NNC(=O)[C@@H]1C[C@@H]1c1ccccc1 | -7.8 | -1.6 | -27.5 | 5.0 | -21.0
Cc1ccccc1NC(=O)CSc1nc2ccccc2o1 | 14.6 | 15.0 | 50.5* | 5.0 | 0.2
Nc1c(-c2ccccc2)c(CSc2nc3ccccc3[nH]2)nn1-c1ccc(Cl)cc1 | 16.6 | 13.6 | 62.0* | 33.2 | -2.1
COCC(C)NCc1ccc(OC)c(Br)c1 (stereo not given) | 0.7 | -3.4 | -12.2 | 5.2 | -15.4
COc1ccc(S(=O)(=O)N(CCCN2CCCC2=O)Cc2cc3cc(C)c(C)cc3[nH]c2=O)cc1 | 29.1 | 1.2 | 85.8* | 9.6 | -2.6
C/C(Cc1ccccc1)=N\NC(=O)CNC(=O)c1cccc(Cl)c1 | 3.6 | 7.8 | -1.3 | -2.7 | -15.3
Cc1ccc2[nH]c(=O)c(CN(C(=O)c3cccs3)c3ccccc3)cc2c1 | -2.7 | 0.2 | -3.4 | 5.9 | -16.6
CCN(CC)c1cc(C)c2cc(NC(=O)CNC(C)=O)ccc2n1 | 0.1 | -7.6 | 141.6* | -6.6 | -6.1
CC(=O)Nc1nnc(SCc2cccc(F)c2)s1 | -0.9 | 1.5 | 0.6 | 4.1 | -18.6
COCC(=O)n1nc(-c2ccccc2)nc1NCc1ccccc1 | 90.5* | 2.4 | 4.0 | 5.0 | -19.6
COc1ccc(CCNC(=O)C(=O)NCC2CCCO2)cc1OC (stereo not given) | 28.9 | 2.7 | 50.6* | 15.0 | -14.9
Cc1ccsc1/C=C1\Oc2cc(OCC(=O)c3ccccc3)ccc2C1=O | -1.0 | 9.1 | 0.1 | 11.5 | -4.0
Cc1cc(C(=O)COC(=O)c2ccc[nH]c2=O)c(C)n1CCc1ccc(F)cc1 | . | 23.8 | 43.5* | 29.1 | -0.6
CCOC(=O)C1(CC2CCCCO2)CCN(C(=O)NCc2ccccc2)CC1 (stereo not given) | -2.7 | -1.1 | . | 3.1 | -20.0
CCCCn1c(NCc2cccs2)nc2ccccc21 | -3.4 | 1.3 | -5.6 | -0.9 | -12.1
COC(=O)/C=C/c1ccc(OC(=O)OC)c(OC(=O)OC)c1 | -1.3 | 8.3 | -5.9 | 15.9 | -14.7
COc1cccc2cc(C(=O)NCC3CCCO3)c(=O)oc12 (stereo not given) | 104.0* | 13.8 | 44.0* | 16.8 | -15.4
COc1cc(C2N3CC4(C)CN2CC(C)(C3)C4)ccc1O (stereo not given) | -0.5 | 0.4 | -22.4 | 5.9 | -15.2
Cc1c(N2C(=O)/C(=C3/C(=O)N(C)c4ccccc43)SC2=S)c(=O)n(-c2ccccc2)n1C | 6.1 | 6.5 | -0.9 | 20.4 | -27.7
SMILES | Thrombin inh | FXIa inh | KLK5 inh | FXIIa inh 1536 | Furin inh
Cc1ccc(/C=N/NC(=O)c2cccc([N+](=O)[O-])c2)o1 | 12.8 | 2.4 | 40.8* | 9.9 | -6.0
CN(C)C(=O)COC(=O)c1ccccc1OCC(=O)Nc1ccc(SC(F)F)cc1 | 1.6 | 6.5 | -8.7 | 12.5 | -12.3
COc1ccc(C2N(c3ccccc3)CCN2c2ccccc2)cc1O | 8.6 | 33.9 | 18.5 | 45.8* | -3.1
Cc1cccc(/C=N/N2CCN(c3ccccc3)CC2)c1 | -5.9 | -4.7 | -15.8 | 4.0 | -25.3
COc1ccc(C)cc1NC(=O)COC(=O)C1CCN(C(=O)c2ccc(Cl)cc2)CC1 | 26.8 | 49.3* | 28.1 | 26.3 | 1.3
Cc1ccccc1-n1nc(C(=O)c2cccs2)cc(-c2nc3ccccc3[nH]2)c1=N | 0.6 | -1.4 | -77.2 | 0.1 | -12.1
CCc1cccc(CC)c1NC(=S)N1CCn2cccc2C1c1cccnc1 (stereo not given) | -3.5 | 2.5 | -3.4 | 8.2 | -13.7
O=C1CS/C(=N/N=C/c2ccccc2)N1Cc1ccco1 | 1.4 | 12.6 | 2.1 | 6.1 | -22.0
CCOC(=O)CSc1nnc(CNC(=O)c2ccc(S(=O)(=O)N3CCOCC3)cc2)n1C | -0.1 | 5.6 | -24.4 | -8.4 | -32.9
Cc1c(C(=O)Nc2cccc(N(C)S(C)(=O)=O)c2)cccc1[N+](=O)[O-] | -1.9 | -0.7 | . | 6.3 | -16.0
CCOC(=O)c1c(/N=C/C2=C(O)CCCC2=O)sc(C)c1C | -3.6 | -5.4 | -8.2 | 4.0 | 28.0*
CCOc1ccc(C(=O)Nc2ccc(N3CCN(C)CC3)cc2)cc1Br | 4.0 | 0.4 | 5.2 | 16.5 | 26.0*
COc1ccc(CCNC(=O)C(=O)NCC2CCCO2)cc1 (stereo not given) | 0.2 | 1.8 | -5.3 | 10.9 | -15.7
Cc1ccc(CSCC(=O)Nc2ccc3c(c2)OCO3)cc1 | -3.1 | 16.7 | 46.0* | 26.2 | -9.4
CCCCNC(=O)CSc1nc2ccc(N3CCOCC3)cc2c(=O)n1Cc1ccc(OC)cc1 | 0.4 | 1.2 | . | 9.8 | -25.9
CCOC(=O)c1sc(N)c(C#N)c1CSc1nc2ccc(OCC)cc2[nH]1 | -15.2 | -6.6 | -3.2 | -13.3 | -14.4
C=C(C)c1cccc(C(C)(C)NC(=O)Nc2ccc(OC)cc2)c1 | -9.0 | 1.0 | 0.7 | 7.4 | -16.8
COC(=O)c1c(C)oc(C)c(C(=O)OC)c1=O | 17.1 | 11.1 | 73.8* | 20.9 | -18.4
COC(=O)c1ccccc1NC(=O)CN(C)S(=O)(=O)c1ccc(OC)c(C)c1 | 2.4 | -4.0 | 118.7* | 4.0 | -12.8
CCOC(=O)c1cc(C)sc1/N=C/C1C(=O)CC(C)(C)CC1=O | -2.4 | 1.4 | -15.4 | 0.4 | 25.9*
COCCNC(=S)NN=C1CCC(c2ccccc2)CC1 (stereo not given) | -3.4 | -2.9 | -2.2 | 4.7 | -15.0
O=C(NCc1ccc2c3c(cccc13)C(=O)N2)c1cccs1 | 8.2 | 56.6* | 56.2* | 41.7* | -5.7
Cc1[nH]nc(SCC(=O)N(C)c2ccccc2)c1[N+](=O)[O-] | -3.0 | 1.5 | -24.4 | -3.4 | -23.2
O=c1c2cc3c(nc2[nH]c(=S)n1-c1ccccc1)CCCC3 | -8.8 | -1.3 | -6.4 | 3.6 | -22.1
CN(C)c1ccc(C(=O)NN2C(=O)c3ccccc3C2=O)cc1 | -0.8 | -0.1 | -4.1 | 99.4* | -19.2
CCOCC(=O)Nc1ccc(S(=O)(=O)Nc2ncccn2)cc1 | 0.9 | 24.8 | 1.4 | 52.9* | -20.6
Cc1ccc(C(=O)NCC(=O)OC(C)C(=O)Nc2ccc(N(C)C)cc2)cc1C (stereo not given) | -5.1 | -4.5 | -7.2 | 7.5 | -16.8
CCOC(=O)c1sc(N(C)C(C)=O)nc1C | 1.4 | 19.0 | -3.9 | 42.1* | -8.9
c1csc(-c2nc3ccccc3[nH]2)c1 | 13.3 | 7.4 | 4.3 | 42.8* | -53.2
